Measured values of several laboratories.
Protocols differ between the studies behind these lines.
Organism: Mycolicibacterium smegmatis
Observed: microbial growth

COc1nc2ccc(Br)cc2cc1[C@@H](c1ccccc1)[C@@](O)(CCN(C)C)c1cccc2ccccc12 — MIC: 0.03 µg/mL
NNC(=O)c1ccncc1 — MIC (broth dilution; ATCC607): > 200 µg/mL
CC(C)=CCC/C(C)=C/C[N+](C)(C)CCOC1C2CC3CC(C2)CC1C3.[I-] (stereo not drawn) — MIC: 12 µg/mL
O=C(Nc1ccc2c(c1)OC(F)(F)O2)Nc1ccc(Cl)c(C(F)(F)F)c1 — MIC (MC2155): 6 µM
CN[C@@H]1[C@@H](O)[C@@H](O[C@@H]2[C@@H](O)[C@H](O[C@H]3O[C@H]([C@@H](C)O)[C@@H](O)[C@H](O)[C@H]3N)[C@@H](N)C[C@H]2N)OC[C@]1(C)O — MIC (broth dilution; 72 h): 8 µg/mL
NNC(=O)c1ccncc1 — MIC (agar dilution): 12.5 µg/mL
O=C(Nc1ccccc1)Nc1ncc([N+](=O)[O-])s1 — MIC (agar dilution; MC^2155): > 100 µM
CC(C)=CCC/C(C)=C/CNCCOc1ccccc1 — MIC: 12 µg/mL
Nc1ccc(C(=O)O)c(O)c1 — MIC (broth dilution; MC^2155): 1.25 µg/mL
Cc1ccc(-c2nc3ccc(C)cn3c2CC(=O)N(C)C)cc1 — MIC (broth dilution): > 50 µM
CN[C@H](CC(C)C)C(=O)N[C@H]1C(=O)N[C@@H](CC(N)=O)C(=O)N[C@H]2C(=O)N[C@H]3C(=O)N[C@H](C(=O)N[C@H](C(=O)O)c4cc(O)cc(O)c4-c4cc3ccc4O)[C@H](O)c3ccc(c(Cl)c3)Oc3cc2cc(c3O[C@@H]2O[C@H](CO)[C@@H](O)[C@H](O)[C@H]2O[C@H]2C[C@](C)(N)[C@H](O)[C@H](C)O2)Oc2ccc(cc2Cl)[C@H]1O — MIC (resazurin; ATCC607; 72 h): 3.12 µg/mL
CC(C)=CCC/C(C)=C/CNC(=O)COC1C2CC3CC(C2)CC1C3 (stereo not drawn) — MIC: 6.2 µg/mL
